# This is one part of a sample in which hits are shown more often than they occur.
# GSK3beta inhib: inhibitors of human GSK3beta kinase; P49841; GST-GSK3beta kinase, ADP-Glo luminescence, 60 min; stronger effect = lower value; activity score (negative = inhibition), % at 10 µM; 300,000 compounds, 0.038% hits; AID 2097;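 active = more than half of replicate wells score below -50%, meaning over 50% inhibition versus plate controls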;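 note: 0% = median DMSO wells and -100% = median GW8510 positive control wells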
# Target sequence (P49841 whole entry, looked up): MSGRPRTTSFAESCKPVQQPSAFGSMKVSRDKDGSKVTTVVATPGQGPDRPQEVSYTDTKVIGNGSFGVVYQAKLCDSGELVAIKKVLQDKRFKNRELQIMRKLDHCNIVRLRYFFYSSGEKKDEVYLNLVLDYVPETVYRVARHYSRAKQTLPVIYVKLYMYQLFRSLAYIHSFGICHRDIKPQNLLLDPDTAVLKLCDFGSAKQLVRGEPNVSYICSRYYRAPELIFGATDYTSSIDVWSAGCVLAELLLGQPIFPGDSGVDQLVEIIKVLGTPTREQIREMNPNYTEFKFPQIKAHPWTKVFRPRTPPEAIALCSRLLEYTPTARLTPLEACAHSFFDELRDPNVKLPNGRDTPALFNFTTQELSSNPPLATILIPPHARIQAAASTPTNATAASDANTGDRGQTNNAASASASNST
#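 Test system – GST-tagged human GSK3beta kinase, cell-free · Incubation – 60 min enzyme reaction, room temperature · Signal – ADP-Glo luminescence · Also added – peptide substrate and ATP at 25 µM · Controls – DMSO neutral wells and GW8510 at 20 µM as positive · Buffer or medium – Tris/MgCl2 kinase buffer · Measure – Luminescence-derived activity versus plate DMSO and GW8510 wells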
# STK33 kinase inh: human STK33 kinase inhibition; Q9BYT3; purified STK33, MBP phosphorylation, ADP-Glo luminescence; inhibition, % at 10 µM; 320,000 compounds, 0.073% hits;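 active = inhibition at or above 25%, using the most active replicate where run in duplicate; inactive = inhibition below 25%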
# GSK3A inh: blocks human GSK-3 alpha kinase; P49840; ADP-Glo luminescence, 60 min; inhibition, % at 10 µM; 320,000 compounds, 0.1% hits;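 active = more than half of replicates show inhibition above 20%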;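 note: GST-tagged GSK-3 alpha with peptide substrate and 25 µM ATP; 0% = DMSO neutral wells and 100% = GW8510 positive control wells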
# Dyrk1A ADPGlo: blocks rat Dyrk1A kinase activity. 310,000 compounds, 0.43% hits. AID 504441. Q63470. inhibition, % at 12.5 µM. ADP-Glo luminescence, NFATc1 peptide; in the data active = inhibition above about 50%;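 note: plate controls were vehicle with enzyme for no effect and no enzyme for full effect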
# Dyrk1A artifact: interferes with ADP-Glo luciferase readout without Dyrk1A. shares compounds with Dyrk1A ADPGlo. ADP-Glo luciferase artifact assay, no Dyrk1A, luminescence. AC50, µM (series often up to 12 µM), inactives show at the highest dose activity change, negative = inhibition. 1,300 tested, under 10 active. AID 588348;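 active = fitted half-maximal dose AC50 no more than ten times the top valid tested dose, with luminescence dropping as dose rises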
# * = called active by the depositor; x = no result shown.
SMILES,GSK3beta inhib,STK33 kinase inh,GSK3A inh,Dyrk1A ADPGlo,Dyrk1A artifact
COc1ccc(N/C=C2\C(=O)CCc3c2oc2cc(Cl)c(O)c(Cl)c32)cc1,0,2,-2,55*,9%
Cc1ccc(NC2=C(N3CCCCC3)C(=O)c3ccccc3C2=O)cc1,0,-1,-1,52*,9%
CCOC(=O)C1=C(C)NC2=C(C(=O)CC(C)(C)C2)C1c1ccc(O)c(OCC)c1 (stereo unspecified),1,-3,-2,-4,x
COc1ccc2cc3cc(C(=O)NCCN4CCN(Cc5ccccc5)CC4)oc3nc2c1,5,0,2,52*,9%
Cc1cccc(NC(=O)C2NC(=O)CC2c2ccccc2)c1C (stereo unspecified),1,-1,x,59*,2%
COCCCNC(=O)c1nc2ccccc2c(=O)n1NC(=O)Nc1c(Cl)cccc1Cl,-1,-1,-1,1,x
O=C(N/N=C/c1ccc(O)c(O)c1)N/N=C/c1ccc(O)c(O)c1,-40,24,54*,80*,7%
CC(C)(O)[C@H](O)COc1c2ccoc2cc2oc(=O)ccc12,1,0,2,48,x
CCOc1ncccc1C(=O)NC(C)CCc1ccccc1 (stereo unspecified),-1,0,-1,5,x
CCN1CCN(CCCNC(=O)c2cc3cc4ccc(OC)cc4nc3o2)CC1,-9,0,4,88*,7%
COc1ccc(-c2csc3ncnc(Sc4nnnn4C)c23)cc1,x,1,0,50*,10%
CCN1CCN(C(=O)N(CC(=O)Nc2ccc(C(N)=O)cc2)S(=O)(=O)c2ccc(C)cc2)CC1,1,x,x,-18,x
CC1CCC2(CC1)NC(=O)N(Cc1cccc(C(F)(F)F)c1)C2=O (stereo unspecified),5,-2,-1,-5,x
C/C(=N/Nc1ccnc2cc(Cl)ccc12)c1ccc(N)cc1,-1,6,0,-16,x
N/C(=N\OC(=O)c1ccc2c(c1)OCO2)c1cccc([N+](=O)[O-])c1,1,4,0,5,x
CCCCN(C(=O)c1oc2ccc(OCC)cc2c1C)c1c(N)n(CCCC)c(=O)[nH]c1=O,-1,0,-2,x,x
COc1cc(CO)cc(Br)c1OCc1cccnc1,2,0,1,51*,9%
c1ccc2c(-c3nc(C4CCCCC4)no3)cc(-c3ccncc3)nc2c1,0,0,-1,72*,8%
COc1ccc(-n2c(C)nc3cc(C(=O)NCc4ccco4)ccc32)cc1,0,1,-1,51*,11%
CC(C(=O)NC1CCCCCC1)n1cc([N+](=O)[O-])cn1 (stereo unspecified),0,-1,1,-7,x
CCN(CC)CCc1nc(-c2ccccc2)no1,x,1,0,-1,x
O=C(CSc1ccc2c(c1)OCCO2)NC(=O)Cc1ccccc1,-6,1,1,11,x
COc1ccc(OC)c(N)c1,2,0,0,3,x
CCOC(=O)c1sc(N/N=C/c2cc(Br)c(O)c(OC)c2)nc1C,-2,-2,11,-3,x
OC(c1cc(C(F)(F)F)nc2c(Cl)cc(Cl)cc12)C1CCCCN1 (stereo unspecified),0,1,26,55*,7%
SMILES,GSK3beta inhib,STK33 kinase inh,GSK3A inh,Dyrk1A ADPGlo,Dyrk1A artifact
COc1ccccc1NC(=O)NCCCCc1ccccc1,1,-1,-1,2,x
Cc1cc(O)c2c(c1)C(=O)c1cc(O)cc(O)c1C2=O,-8,4,14,66*,7%
CC(=O)N1c2ccc(S(=O)(=O)N3CCCC(C(=O)N4CCCC(C)C4)C3)cc2CC1C (stereo unspecified),1,-2,-1,0,x
CN(C(=O)CSc1nc2ccc(Cl)cc2[nH]1)C1CCS(=O)(=O)C1 (stereo unspecified),x,-1,0,x,x
O=c1c(O[C@@H]2O[C@H](CO)[C@@H](O)[C@H](O)[C@H]2O)c(-c2ccc(O)c(O)c2)oc2cc(O)cc(O)c12,-47,x,x,x,x
CN1CCc2c(sc3nc(NN)n(-c4ccc(Cl)cc4)c(=O)c23)C1,0,1,2,63*,6%
Nc1[nH]n2c(=O)cc(-c3ccccc3)nc2c1N=Nc1ccc(S(N)(=O)=O)cc1,-1,0,3,64*,7%
COc1ccc(N/C=C2\CCc3ccccc3C2=O)cc1,-4,9,9,22,x
COc1ccc(C(=O)Nc2nc3ccccc3[nH]2)cc1S(=O)(=O)N1CCOCC1,1,7,-3,55*,10%
c1cncc(-c2csc(-c3cccnc3)n2)c1,-2,8,1,86*,9%
COC(=O)c1c(C)[nH]c(C(=O)C(C)OC(=O)C2=NNC(=O)CC2)c1C (stereo unspecified),3,1,0,4,x
CCOC(=O)C1CCCN(c2c(NCCN(C)Cc3ccccc3)c(=O)c2=O)C1 (stereo unspecified),-4,-1,-1,61*,6%
CCc1noc(C)c1C(=O)OCC(=O)NC(=O)c1ccccc1,0,0,-2,-2,x
COC(=O)c1cc(NS(=O)(=O)c2ccc(Cl)c(N3C(=O)c4ccc(C(=O)O)cc4C3=O)c2)cc(C(=O)OC)c1,8,-1,17,0,x
CCOC(=O)c1nnc(-c2ccc(C)cc2)nc1Sc1ccc(Cl)cc1,3,-1,-5,55*,6%
NNc1nccc(Nc2ccccc2C(=O)O)n1,-60*,20,69*,84*,9%
O=C1CCNc2ccc(-c3ccccc3)cc21,1,2,10,22,x
CCOC(=O)CSC1=NC(=O)/C(=C\c2ccc(OC(C)=O)cc2)S1,-13,12,13,86*,9%
C=C(C)[C@@H](O)COc1c2ccoc2cc2oc(=O)ccc12,x,2,6,59*,8%
COc1ccc2cc3cc(C(=O)NCCCN4CCOCC4)oc3nc2c1,-3,0,3,58*,9%
c1ccc2c(CSc3nnc(-c4ccncc4)o3)cccc2c1,-26,-1,33,25,x
COc1cccc(C2CCCCN(C)C2=O)c1 (stereo unspecified),3,-1,5,x,x
Cc1nc(NC(C)(C)CO)c([N+](=O)[O-])cc1[N+](=O)[O-],1,0,1,6,x
O=c1c(OC2OC(CO)C(O)C(O)C2OC2OC(CO)C(O)C(O)C2OC2OC(CO)C(O)C(O)C2O)c(-c2ccc(O)c(O)c2)oc2cc(O)cc(O)c12 (stereo unspecified),x,0,1,26,x
COc1cc(/C=C2\SC(=S)N(NC(=O)c3cccc(O)c3)C2=O)ccc1O,-9,0,2,61*,5%
CCOC(=O)c1cnc2ccc(C(=O)OC)cc2c1Nc1ccc(C(=O)O)cc1,0,3,14,15,x
Cc1ccc(S(=O)(=O)N2CCN(C(=O)C(C)Cn3cncn3)CC2)cc1C (stereo unspecified),x,0,-2,-1,x
Cc1cc(NC(=O)CCCN2C(=O)c3cccnc3C2=O)ccc1Br,x,-2,x,x,x
c1ccc(Cc2nnc3sc(-c4ccc5c(c4)OCCO5)nn23)cc1,2,0,8,80*,9%
Cc1ccsc1C(=O)NNC(=O)C1C2C=CC(C2)C1C(=O)O (stereo unspecified),x,-1,-1,3,x

# Bioassay records from PubChem.
